{"source": "paper PMC9283305", "about": "(Nitric oxide : biology and chemistry, 2022)", "key": {"[1]": {"test": "Imidazole binding to ferric cytoglobin by UV-Vis difference spectroscopy", "set-up": "species or system human", "details": "read-out: Imidazole KD; ferric protein", "outline": "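Ferric globin (5–15 μM) was titrated with imidazole stocks (1–100 mM) to about 100–15000 μM final. Buffer was 100 mM sodium phosphate, pH 7.4, at 25 °C. UV-Vis difference spectra were taken, and the max–min absorbance difference was plotted against ligand. KD came from a 1:1 quadratic binding fit. At least triplicate, with ≥2 protein batches; mean ± SD.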"}, "[2]": {"details": "cited from earlier work"}, "[3]": {"details": "cited from earlier work", "remark": "listed apart in the source"}, "[4]": {"details": "37°C, 100 mM sodium phosphate, pH 7.4; cited from earlier work"}}, "note": "Where two headings read alike, the source gives them in different places.", "data": [{"molecule": "Cytoglobin Wild-type: wild-type (WT) human Cygb protein, His-tagged, recombinantly expressed (protein, UniProt Q8WWM9 1-190, looked up, His-tag) Cytoglobin: MEKVPGEMEIERRERSEELSEAERKAVQAMWARLYANCEDVGVAILVRFFVNFPSAKQYFSQFKHMEDPLEMERSPQLRKHACRVMGALNTVVENLHDPDKVSSVLALVGKAHALKHKVEPVYFKILSGVILEVVAEEFASDFPPETQRAWAKLRGLIYSHVTAAYKEVGWVQQVPNATTPPATLPSSGP", "values": [{"measurement": "Kd", "setting": "[1]", "value": "~1000", "unit": "µM"}, {"measurement": "Nitrite reductase reaction rate constant", "setting": "[2]; 37°C, 100 mM sodium phosphate, pH 7.4", "value": "1.14 ± 0.07^e M^−1s^−1"}, {"measurement": "Nitrite reduction rate", "setting": "[2]; in the presence of the intramolecular disulfide bond", "value": 32.3, "unit": "M⁻¹ s⁻¹"}, {"measurement": "Binding to lipids", "setting": "[3]; Cygb with the reduced thiols", "value": "little or no binding"}, {"measurement": "Kd", "setting": "[3]; read-out: KD for lipids such as oleic acid and cardiolipin", "value": "~1", "unit": "µM"}, {"measurement": "Autoxidation rate", "setting": "[4]", "value": "0.270 ± 0.020^a min^−1"}]}]}
